From publication PMC10825549 (JID Innovations, 2023)
“Also recorded” adds a separate entry of the source.

Legend:
[1] = 28-day minipig repeat exposure study: toxicokinetics; type: in vivo; conditions: for concentration at 0 h / concentration at 0.5 h / concentration at 1 h / concentration at 2 h / concentration at 4 h / concentration at 8 h / concentration at 12 h / concentration at 24 h: both, plasma, topical; for concentration in the skin: terminal sacrifice (day 28)
Method in brief: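 Topical solution applied to minipigs once daily for 28 days at 0, 40, 80 or 160 mg/day, left on skin 20–22 h, then wiped with moist towel. Jugular blood collected days 1 and 28, pre-dose and ~0.5, 1, 2, 4, 8, 12, 22 h after application, after IM acepromazine 0.2–0.4 mg/kg. Pigs nonfasted; K2 EDTA plasma; validated LC-MS/MS.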

[2] = Metabolic stability in liver microsomes; type: in vitro ADME; conditions: minipig
Method in brief: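 Test compound from 1 mM DMSO solution preincubated 5 min with dog, human, monkey, rat or minipig liver microsomes. NADPH (10 mM) then added. Reactions stopped at 0, 5, 15 and 30 min with 0.05% formic acid in acetonitrile containing loperamide internal standard. Supernatants analysed by LC-MS/MS; n = 1 per microsome species.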

Jak1/3 [3] = assay: IC50 of ATI-1777 for inhibiting Jak1/3 used as plasma reference level; conditions: reference level for plasma concentrations; assay not described
CYP3A4 = CYP3A4 (Homo sapiens, UniProt P08684); assay: Cytochrome P450 phenotyping; type: in vitro ADME; conditions: recombinant human CYP3A4; with NADPH; 30 minutes; n = 1
Chain of CYP3A4 (P08684 whole entry): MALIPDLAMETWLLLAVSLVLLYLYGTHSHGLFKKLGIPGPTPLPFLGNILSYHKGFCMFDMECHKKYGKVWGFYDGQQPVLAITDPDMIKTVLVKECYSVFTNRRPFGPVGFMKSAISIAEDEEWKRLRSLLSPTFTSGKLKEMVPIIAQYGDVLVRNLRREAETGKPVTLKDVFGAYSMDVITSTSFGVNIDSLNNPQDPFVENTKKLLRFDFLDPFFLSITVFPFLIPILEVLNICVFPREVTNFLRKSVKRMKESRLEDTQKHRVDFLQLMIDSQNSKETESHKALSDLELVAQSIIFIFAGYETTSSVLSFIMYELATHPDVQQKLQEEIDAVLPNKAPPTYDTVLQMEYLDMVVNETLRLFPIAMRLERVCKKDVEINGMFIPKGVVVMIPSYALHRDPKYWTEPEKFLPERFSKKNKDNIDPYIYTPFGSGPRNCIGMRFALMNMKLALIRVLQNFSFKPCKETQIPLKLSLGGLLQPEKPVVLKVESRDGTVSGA
Method in brief: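 Recombinant human CYP3A4 was prepared at 100 nM, and a 2 μM dosing solution of test compound in DMSO was added on ice. After prewarming, 8 mM NADPH solution or blank buffer was added for 30 minutes. Acetonitrile with internal standard stopped the reaction. The plate was shaken and centrifuged, and the supernatant was analysed by LC-MS/MS; n = 1.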

RSK2 = RSK2 (Homo sapiens, UniProt P51812); assay: IC50 for kinases of potential cross-over; type: biochemical
Chain of RSK2 (P51812 whole entry): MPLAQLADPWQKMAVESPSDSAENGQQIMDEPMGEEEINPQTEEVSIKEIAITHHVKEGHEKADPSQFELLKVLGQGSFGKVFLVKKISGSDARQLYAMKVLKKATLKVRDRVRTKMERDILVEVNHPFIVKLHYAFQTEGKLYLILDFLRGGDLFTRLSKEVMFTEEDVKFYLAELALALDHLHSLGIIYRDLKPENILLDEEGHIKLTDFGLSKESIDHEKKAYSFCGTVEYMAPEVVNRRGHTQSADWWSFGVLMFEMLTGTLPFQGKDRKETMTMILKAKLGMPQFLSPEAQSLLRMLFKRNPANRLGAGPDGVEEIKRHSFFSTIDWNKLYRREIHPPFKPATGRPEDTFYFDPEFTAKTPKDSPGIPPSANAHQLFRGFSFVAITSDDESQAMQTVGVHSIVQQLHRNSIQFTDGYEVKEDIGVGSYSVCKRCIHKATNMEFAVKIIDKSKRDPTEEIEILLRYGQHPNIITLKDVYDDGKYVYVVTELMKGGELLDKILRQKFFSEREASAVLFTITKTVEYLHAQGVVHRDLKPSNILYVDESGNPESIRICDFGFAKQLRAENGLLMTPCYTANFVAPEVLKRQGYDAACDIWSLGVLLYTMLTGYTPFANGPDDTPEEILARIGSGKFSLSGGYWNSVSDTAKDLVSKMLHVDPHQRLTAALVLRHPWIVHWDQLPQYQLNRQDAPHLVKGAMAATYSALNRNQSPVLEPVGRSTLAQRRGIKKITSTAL

CYP2C19 = CYP2C19 (Homo sapiens, UniProt P33261); assay: Cytochrome P450 phenotyping; type: in vitro ADME; conditions: recombinant human CYP2C19; with NADPH; 60 minutes; n = 1
Chain of CYP2C19 (P33261 whole entry): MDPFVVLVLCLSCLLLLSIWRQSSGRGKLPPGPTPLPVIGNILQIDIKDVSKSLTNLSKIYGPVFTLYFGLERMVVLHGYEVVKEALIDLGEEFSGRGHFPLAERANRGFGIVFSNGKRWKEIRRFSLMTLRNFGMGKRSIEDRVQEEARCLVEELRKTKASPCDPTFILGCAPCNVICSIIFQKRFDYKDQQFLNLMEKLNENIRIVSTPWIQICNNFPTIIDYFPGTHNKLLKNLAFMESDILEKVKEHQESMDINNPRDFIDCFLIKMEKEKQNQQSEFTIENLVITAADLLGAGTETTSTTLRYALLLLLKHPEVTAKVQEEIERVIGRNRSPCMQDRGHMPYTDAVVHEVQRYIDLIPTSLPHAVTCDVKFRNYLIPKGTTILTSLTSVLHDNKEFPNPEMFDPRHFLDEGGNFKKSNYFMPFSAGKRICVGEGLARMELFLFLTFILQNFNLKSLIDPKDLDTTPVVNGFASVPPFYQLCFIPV

Jak1/3 [4] = assay: Inhibition of IL-2-induced STAT phosphorylation in PBMCs; type: cell-based, human
Method in brief: (§1)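 Ficoll-isolated human PBMCs, cryopreserved, thawed into RPMI/10% heat-inactivated FBS assay medium, 200,000 cells/well. Serially diluted test compound (final 20 μM to 2 × 10−6 μM) or 0.1% DMSO vehicle preincubated 1 h at 37 °C. Cytokine then added for 5–10 min, followed by 30 min shaking at 4 °C and lysis. Phospho-STAT5/STAT4 by MSD immunoassay, phospho-STAT1 by ELISA. IC50 reported as mean ± SD.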

Jak2/TYK2 = assay: Inhibition of IL-12-induced STAT phosphorylation in PBMCs; type: cell-based, human
Method in brief: as §1

CYP1A2 = CYP1A2 (Homo sapiens, UniProt P05177); assay: Cytochrome P450 phenotyping; type: in vitro ADME; conditions: recombinant human CYP1A2; with NADPH; 60 minutes; n = 1
Method in brief: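 Recombinant human CYPs prepared at CYP1A2 200 nM, CYP2B6/2C8 250 nM, CYP2C9 100 nM, CYP2D6 50 nM. Test compound added as 2 μM DMSO dosing solution on ice. Plate prewarmed, then 8 mM NADPH solution or blank buffer added. Incubation 60 min (1A2, 2B6, 2C8) or 30 min (2C9, 2D6). Stopped with acetonitrile plus internal standard; supernatant by LC-MS/MS; n = 1.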

MKNK1/MNK1 = MKNK1/MNK1 (Homo sapiens, UniProt Q9BUB5); assay: IC50 for kinases of potential cross-over; type: biochemical
Chain of MKNK1/MNK1 (Q9BUB5 whole entry, the tested form may be a part): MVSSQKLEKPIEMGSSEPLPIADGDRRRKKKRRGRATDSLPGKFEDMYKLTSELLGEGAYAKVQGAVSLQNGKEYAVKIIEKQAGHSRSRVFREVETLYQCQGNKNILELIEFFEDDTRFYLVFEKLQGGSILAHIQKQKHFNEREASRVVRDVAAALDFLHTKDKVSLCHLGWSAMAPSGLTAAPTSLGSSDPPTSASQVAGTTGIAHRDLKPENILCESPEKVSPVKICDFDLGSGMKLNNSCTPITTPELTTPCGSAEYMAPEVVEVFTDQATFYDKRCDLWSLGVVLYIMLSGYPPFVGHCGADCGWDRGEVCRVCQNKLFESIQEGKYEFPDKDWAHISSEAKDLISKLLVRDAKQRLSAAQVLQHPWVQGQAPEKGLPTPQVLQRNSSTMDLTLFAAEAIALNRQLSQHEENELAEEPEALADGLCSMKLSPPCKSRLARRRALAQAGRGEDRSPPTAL

TYK2 = TYK2 (Homo sapiens, UniProt P29597); assay: Inhibition of catalytic domain activity, TYK2; type: biochemical
Chain of TYK2 (P29597 897-1176 limits assumed): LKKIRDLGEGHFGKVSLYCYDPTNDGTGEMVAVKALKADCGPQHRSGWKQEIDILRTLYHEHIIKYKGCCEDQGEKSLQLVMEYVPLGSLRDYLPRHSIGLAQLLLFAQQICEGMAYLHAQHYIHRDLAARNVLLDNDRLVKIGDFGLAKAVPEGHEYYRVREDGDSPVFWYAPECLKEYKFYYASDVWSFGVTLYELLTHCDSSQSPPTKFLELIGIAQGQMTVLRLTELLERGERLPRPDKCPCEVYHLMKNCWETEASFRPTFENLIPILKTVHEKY
Method in brief: (§2)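 Z′-LYTE biochemical kinase assay run by the vendor per manufacturer's protocol. Each kinase plate carried 0%/100% phosphorylation and 0%/100% inhibition controls. Development-reaction and compound-fluorescence interference controls at each compound concentration. n = 1 per kinase.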

minipig = assay: 28-day minipig repeat exposure study: toxicology; type: in vivo; conditions: topical solution daily for 28 days, 0, 40, 80 and 160 mg/day
Method in brief: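 GLP repeat-dose dermal study in minipigs. Topical solution given daily for 28 days at 0, 40, 80 and 160 mg/day. Left on skin 20–22 h each day, then the site was wiped clean with a moist towel. Dermal tolerability and toxicokinetics assessed.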

KDR (VEGFR2) = KDR (VEGFR2) (Homo sapiens, UniProt P35968); assay: IC50 for kinases of potential cross-over; type: biochemical
Chain of KDR (VEGFR2) (P35968 20-1356): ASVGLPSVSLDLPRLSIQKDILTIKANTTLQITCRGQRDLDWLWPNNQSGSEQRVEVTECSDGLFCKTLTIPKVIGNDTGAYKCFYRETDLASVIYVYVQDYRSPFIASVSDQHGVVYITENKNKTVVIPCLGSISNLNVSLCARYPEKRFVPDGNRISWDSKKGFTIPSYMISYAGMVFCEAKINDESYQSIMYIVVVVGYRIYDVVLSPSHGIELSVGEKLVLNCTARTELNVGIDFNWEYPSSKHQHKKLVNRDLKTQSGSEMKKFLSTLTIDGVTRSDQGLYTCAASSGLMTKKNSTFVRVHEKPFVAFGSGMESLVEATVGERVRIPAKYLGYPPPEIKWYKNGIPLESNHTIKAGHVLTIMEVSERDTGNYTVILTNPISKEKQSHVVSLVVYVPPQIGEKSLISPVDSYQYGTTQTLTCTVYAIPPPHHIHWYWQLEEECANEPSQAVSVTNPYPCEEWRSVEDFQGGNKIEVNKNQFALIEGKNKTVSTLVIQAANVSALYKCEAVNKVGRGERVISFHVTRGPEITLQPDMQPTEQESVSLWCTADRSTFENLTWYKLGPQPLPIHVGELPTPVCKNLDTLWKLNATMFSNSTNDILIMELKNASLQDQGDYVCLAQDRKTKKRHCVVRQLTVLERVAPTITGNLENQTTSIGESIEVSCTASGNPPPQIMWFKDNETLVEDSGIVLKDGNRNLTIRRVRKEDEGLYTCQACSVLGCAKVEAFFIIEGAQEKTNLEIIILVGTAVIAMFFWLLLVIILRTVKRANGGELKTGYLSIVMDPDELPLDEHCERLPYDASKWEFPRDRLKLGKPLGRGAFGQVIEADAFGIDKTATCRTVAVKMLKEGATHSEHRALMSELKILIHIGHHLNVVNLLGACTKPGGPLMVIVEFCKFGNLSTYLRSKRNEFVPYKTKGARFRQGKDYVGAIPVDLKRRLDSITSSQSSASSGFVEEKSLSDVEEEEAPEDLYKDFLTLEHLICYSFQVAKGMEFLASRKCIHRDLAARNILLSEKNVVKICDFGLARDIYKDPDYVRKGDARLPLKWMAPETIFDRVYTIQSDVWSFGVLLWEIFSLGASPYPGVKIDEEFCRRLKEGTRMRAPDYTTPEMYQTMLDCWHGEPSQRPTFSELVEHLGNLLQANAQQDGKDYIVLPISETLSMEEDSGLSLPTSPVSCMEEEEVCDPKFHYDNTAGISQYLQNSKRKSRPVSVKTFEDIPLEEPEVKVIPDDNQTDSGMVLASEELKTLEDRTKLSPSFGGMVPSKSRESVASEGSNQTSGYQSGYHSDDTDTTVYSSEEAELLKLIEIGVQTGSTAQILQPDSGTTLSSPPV

Jak2 = Jak2 (Homo sapiens, UniProt O60674); assay: Inhibition of catalytic domain activity, Jak2; type: biochemical
Chain of Jak2 (O60674 849-1124 limits assumed): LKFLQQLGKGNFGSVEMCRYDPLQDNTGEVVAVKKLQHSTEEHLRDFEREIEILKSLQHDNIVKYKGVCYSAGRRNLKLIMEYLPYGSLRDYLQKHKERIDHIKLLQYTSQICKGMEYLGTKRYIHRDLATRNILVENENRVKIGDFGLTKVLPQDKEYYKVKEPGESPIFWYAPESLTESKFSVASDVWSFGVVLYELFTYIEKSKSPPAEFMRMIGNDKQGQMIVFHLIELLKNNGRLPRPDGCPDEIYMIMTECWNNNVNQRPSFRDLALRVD
Method in brief: as §2

Jak1/2 = assay: Inhibition of IFN-γ-induced STAT phosphorylation in PBMCs; type: cell-based; conditions: Homo sapiens, PBMC, read-out: IC50 Mean ± SD
Method in brief: as §1

MARK1 = MARK1 (Homo sapiens, UniProt Q9P0L2); assay: IC50 for kinases of potential cross-over; type: biochemical
Chain of MARK1 (Q9P0L2 whole entry): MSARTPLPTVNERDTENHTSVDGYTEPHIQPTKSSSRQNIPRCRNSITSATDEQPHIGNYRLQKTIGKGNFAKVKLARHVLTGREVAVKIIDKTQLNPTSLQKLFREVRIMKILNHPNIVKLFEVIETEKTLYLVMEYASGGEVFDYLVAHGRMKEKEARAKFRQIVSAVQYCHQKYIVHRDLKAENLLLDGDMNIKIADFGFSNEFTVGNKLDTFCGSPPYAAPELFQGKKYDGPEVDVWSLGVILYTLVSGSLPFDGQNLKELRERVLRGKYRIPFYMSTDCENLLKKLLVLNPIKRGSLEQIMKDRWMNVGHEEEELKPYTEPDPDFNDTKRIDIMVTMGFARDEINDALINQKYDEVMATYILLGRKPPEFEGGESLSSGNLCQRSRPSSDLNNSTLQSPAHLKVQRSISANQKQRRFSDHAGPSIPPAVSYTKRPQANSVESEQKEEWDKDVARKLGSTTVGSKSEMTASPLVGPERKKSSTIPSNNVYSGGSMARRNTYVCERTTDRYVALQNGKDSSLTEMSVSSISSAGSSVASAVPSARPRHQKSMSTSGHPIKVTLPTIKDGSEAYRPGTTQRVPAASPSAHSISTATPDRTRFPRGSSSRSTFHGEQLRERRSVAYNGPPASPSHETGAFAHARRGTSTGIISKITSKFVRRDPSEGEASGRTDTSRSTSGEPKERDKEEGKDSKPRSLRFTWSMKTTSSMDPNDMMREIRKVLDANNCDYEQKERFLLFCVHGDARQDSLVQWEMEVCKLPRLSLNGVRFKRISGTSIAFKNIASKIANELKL

FLT4 (VEGFR3) = FLT4 (VEGFR3) (Homo sapiens, UniProt P35916); assay: IC50 for kinases of potential cross-over; type: biochemical
[5] = Homo sapiens, PBMC, read-out: IC50 Mean ± SD

CCOC(=O)c1cnc2[nH]ccc2c1N[C@@H]1CCCN(C(=O)CC#N)C1 [ATI-1777, ethyl (R)-4-((1-(2-cyanoacetyl)piperidin-3-yl)amino)-1H-pyrrolo[2,3-b]pyridine-5-carboxylate]
quantifiable plasma concentrations ([1]; 160 mg group, day 28, all pigs): < 6.26 ng/mL | plasma concentrations when quantifiable ([1]; 40 and 80 mg/day, days 1 and 28, nonquantifiable in most pigs): ≤ 4.94 ng/mL | concentration at 0 h ([1]; 40 mg/day): 0.34 ng/mL | concentration at 0.5 h ([1]; 40 mg/day): 0.143 ng/mL | concentration at 1 h ([1]; 40 mg/day): 0.0685 ng/mL | concentration at 2 h ([1]; 40 mg/day): 0.108 ng/mL | concentration at 4 h ([1]; 40 mg/day): 0.121 ng/mL | concentration at 8 h ([1]; 40 mg/day): 0 ng/mL | concentration at 12 h ([1]; 40 mg/day): 0 ng/mL | concentration at 24 h ([1]; 40 mg/day): 0 ng/mL | concentration at 0 h ([1]; 80 mg/day): 0.118 ng/mL | concentration at 0.5 h ([1]; 80 mg/day): 0.647 ng/mL | concentration at 1 h ([1]; 80 mg/day): 0.0995 ng/mL | concentration at 2 h ([1]; 80 mg/day): 0.197 ng/mL | concentration at 4 h ([1]; 80 mg/day): 0.193 ng/mL | concentration at 8 h ([1]; 80 mg/day): 0.173 ng/mL | concentration at 12 h ([1]; 80 mg/day): 0.823 ng/mL | concentration at 24 h ([1]; 80 mg/day): 0 ng/mL | concentration at 0 h ([1]; 160 mg/day): 1.82 ng/mL | concentration at 0.5 h ([1]; 160 mg/day): 0.479 ng/mL | concentration at 1 h ([1]; 160 mg/day): 1.14 ng/mL | concentration at 2 h ([1]; 160 mg/day): 1.12 ng/mL | concentration at 4 h ([1]; 160 mg/day): 0.755 ng/mL | concentration at 8 h ([1]; 160 mg/day): 0.684 ng/mL | concentration at 12 h ([1]; 160 mg/day): 1.02 ng/mL | concentration at 24 h ([1]; 160 mg/day): 0.0569 ng/mL | concentration in the skin ([1]; females): ≥ 1960 ng/g | concentration in the skin ([1]; males): ≥ 4280 ng/g | CLint scaled [2]: 365 mL/min/kg | microsomal CLint [2]: 295 µL/min/mg | half-life ([2]; T1/2, Study 1, n = 1): 2.85 min | half-life ([2]; T1/2, Study 2, n = 1): 5 min | IC50 of ATI-1777 for inhibiting Jak1/3 (Jak1/3 [3]): 0.045 µg/mL | Percentage Remaining (CYP3A4): 0.56% | IC50 (RSK2): 1050 nM | Fold Selectivity (RSK2; RSK2 vs Jak1 (= 1)): 700 fold | Percentage Remaining (CYP2C19): 75.5% | IC50 (Jak1/3 [4]; [5]): 19 ± 6 nM | Fold Jak1/3 (Jak1/3 [4]; IL-2, Jak1/3 (reference)): 1.0 fold | IC50 (Jak2/TYK2; [5]): 898 ± 178 nM | Fold Jak1/3 (Jak2/TYK2; IL-12, Jak2/TYK2 vs Jak1/3): 47.3 fold | Percentage Remaining (CYP1A2): 55.7% | IC50 (MKNK1/MNK1): 584 nM | Fold Selectivity (MKNK1/MNK1; MKNK1/MNK1 vs Jak1 (= 1)): 389 fold | IC50 (TYK2): 19 nM | ATI-1777–related effects / adverse effects (minipig): No ATI-1777–related effects were noted at any dose; also recorded: did not present any adverse effects | IC50 (KDR (VEGFR2)): 127 nM | Fold Selectivity (KDR (VEGFR2); KDR (VEGFR2) vs Jak1 (= 1)): 85 fold | IC50 (Jak2): 7.1 nM | IC50 (Jak1/2): 97 ± 34 nM | IC50 (MARK1): 1250 nM | Fold Selectivity (MARK1; MARK1 vs Jak1 (= 1)): 833 fold | IC50 (FLT4 (VEGFR3)): 113 nM | Fold Selectivity (FLT4 (VEGFR3); FLT4 (VEGFR3) vs Jak1 (= 1)): 75 fold
